{
  "source": "paper PMC6435032",
  "about": "(Cancer prevention research (Philadelphia, Pa.), 2018)",
  "key": {"[1]": {"test_system": "NAD(P)H quinone oxidoreductase (NQO1)", "experiment": "NQO1 activity in mammary gland of ACI rats", "assay_type": "in vivo", "details": "4 days", "how_it_was_run": "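Female ACI rats (n=6/group) were dosed 4 days: EB 1 mg/kg/day sc, alone or with the test compound at 80 mg/kg/day sc or extracts at 2 g/kg/day by gavage. Sesame oil or corn oil/PEG was the vehicle. Frozen mammary tissue was homogenized; NQO1 activity was read at 610 nm in clear supernatant (30 µg protein). Results are fold induction relative to control; mean ± SEM.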"}, "[2]": {"test_system": "estrogen oxidative metabolism (2-MeOE1)", "experiment": "2-MeOE1 in serum by LC-MS/MS", "assay_type": "in vivo", "details": "ACI rats, 4 days, co-administered with EB 1 mg/kg/day; GG, GI 2 g/kg/day, LicA 80 mg/kg/day"}, "E2/E1 levels": {"test_system": "E2/E1 levels", "experiment": "E2/E1 levels in serum by LC-MS/MS", "assay_type": "in vivo", "details": "ACI rats, 4 days, co-administered with EB"}, "CYP1A1 [3]": {"test_system": "CYP1A1", "experiment": "CYP1A1 mRNA expression in mammary tissue, RT-qPCR", "assay_type": "in vivo", "details": "ACI rats, 4 days", "how_it_was_run": "(§1)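 Female ACI rats (5 weeks old, acclimated 1 week, phytoestrogen-free AIN-76A diet, n=6/group) received sc EB 1 mg/kg/day, sc test compound 80 mg/kg/day or gavaged extracts 2 g/kg/day for 4 days. Vehicles were sesame oil sc, or 50% corn oil with 50% PEG/H2O by gavage. Rats were killed day 5; mammary mRNA was measured by TaqMan RT-qPCR with ACTB probe; mean ± SEM, ANOVA/Dunnett or t-test.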"}, "CYP1B1 [4]": {"test_system": "CYP1B1", "experiment": "CYP1B1 mRNA expression in mammary tissue, RT-qPCR", "assay_type": "in vivo", "details": "ACI rats, 4 days", "how_it_was_run": "as §1"}, "CYP1A1 [5]": {"test_system": "CYP1A1", "assay_type": "cell-based, human", "details": "MCF-10A cells, compound 20 µM, 24 h; for Increase of CYP1A1 expression: relative to control"}, "CYP1B1 [6]": {"test_system": "CYP1B1", "assay_type": "cell-based, human", "details": "MCF-10A cells, compound 20 µM, 24 h; for Induction of CYP1B1 expression: relative to control"}, "[7]": {"assay_type": "in vivo", "details": "ACI rats after GG or GI 2 g/kg/day gavage + EB for 4 days", "how_it_was_run": "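Female ACI rats (n=6/group) got extracts 2 g/kg/day by gavage plus sc EB 1 mg/kg/day for 4 days. Serum, liver and mammary homogenates (70% aqueous methanol, 0.1% formic acid) were spiked with naringenin internal standard and protein-precipitated with ice-cold ACN. Supernatant was dried, taken up in 20% ACN and analysed by UHPLC-MS/MS, negative ESI, SRM. Extracts were run at 10 μg/mL in 50% methanol.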"}, "[8]": {"experiment": "LicA metabolites in serum, liver and mammary gland, UHPLC-MS/MS", "assay_type": "in vivo", "details": "ACI rats, sc administration of LicA", "how_it_was_run": "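ACI rats got the test compound sc at 80 mg/kg/day with EB 1 mg/kg/day sc for 4 days and were killed day 5. Serum, and liver or mammary homogenates in 70% aqueous methanol with 0.1% formic acid, were spiked with naringenin. They were precipitated with ice-cold ACN (15 min, 13000 x g, 4 °C), dried under nitrogen and reconstituted in 20% ACN. Metabolites were profiled by UHPLC-MS/MS on C18.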"}, "P450 3A4 [9]": {"test_system": "P450 3A4", "details": "HepG2 cells; cited from earlier work"}, "XRE-luciferase reporter": {"test_system": "XRE-luciferase reporter", "details": "HepG2 cells; cited from earlier work"}, "[10]": {"test_system": "estrogen oxidative metabolism", "details": "MCF-10A cells; cited from earlier work"}, "P450 1A2": {"test_system": "P450 1A2", "details": "cited from earlier work"}, "P450 3A4 [11]": {"test_system": "P450 3A4", "details": "cited from earlier work"}, "NQO1 [12]": {"test_system": "NQO1", "details": "Sprague-Dawley rats; cited from earlier work"}, "NQO1 [13]": {"test_system": "NQO1", "details": "previous in vitro studies; cited from earlier work"}, "CYP1A1 [14]": {"test_system": "CYP1A1", "details": "female Sprague-Dawley rats; cited from earlier work"}, "NQO1 [15]": {"test_system": "NQO1", "details": "cited from earlier work"}, "NQO1 [16]": {"test_system": "NQO1", "details": "Sprague-Dawley rats; cited from earlier work", "remark": "listed apart in the source"}, "[17]": {"test_system": "NAD(P)H quinone oxidoreductase (NQO1)", "experiment": "NQO1 activity in liver tissue of ACI rats", "assay_type": "in vivo", "details": "EB 1 mg/kg/day sc, 4 days, vs vehicle"}, "[18]": {"details": "with EB, GG, GI 2 g/kg/day, LicA 80 mg/kg/day"}},
  "data": [
    {"smiles": "C=CC(C)(C)c1cc(/C=C/C(=O)c2ccc(O)cc2)c(OC)cc1O", "note": "[LicA, licochalcone A]", "values": [
      {"measurement": "Induction of NQO1 activity in mammary tissue", "setting": "[1]; co-treatment with EB, GG, GI 2 g/kg/day, LicA 80 mg/kg/day", "result": "No induction"},
      {"measurement": "Reduction of 2-MeOE1 in serum, of the EB treatment group", "setting": "[2]", "result": "~70", "unit": "%"},
      {"measurement": "Effect on E2/E1 levels in serum", "setting": "E2/E1 levels", "result": "only slightly influenced"},
      {"measurement": "Upregulation of CYP1A1 in mammary tissue compared to the EB treatment group", "setting": "CYP1A1 [3]; [18]", "result": "no statistical difference"},
      {"measurement": "Down-regulation of CYP1B1 expression in mammary tissue compared to the EB treatment group", "setting": "CYP1B1 [4]; [18]", "result": "no statistical difference"},
      {"measurement": "CYP1A1 expression, fold lower than basal levels", "setting": "CYP1A1 [5]", "result": 34, "unit": "fold"},
      {"measurement": "CYP1B1 expression, fold lower than basal levels", "setting": "CYP1B1 [6]", "result": 10, "unit": "fold"},
      {"measurement": "Presence in liver and mammary tissues (qualitative)", "setting": "[7]", "result": "available"},
      {"measurement": "GSH conjugate in the liver", "setting": "[8]", "result": "major metabolite"},
      {"measurement": "GSH conjugate in the serum and mammary tissues", "setting": "[8]", "result": "minor metabolite"},
      {"measurement": "Main metabolism in serum, liver and mammary tissues", "setting": "[8]", "result": "glucuronidation reactions dominated"},
      {"measurement": "Sulfation in mammary tissue", "setting": "[8]", "result": "not detectable"},
      {"measurement": "Sulfation in serum and liver", "setting": "[8]", "result": "minor"},
      {"measurement": "P450 3A4 gene expression", "setting": "P450 3A4 [9]", "result": "decreased"},
      {"measurement": "XRE-luciferase reporter activity", "setting": "XRE-luciferase reporter", "result": "inhibited"},
      {"measurement": "Effect on estrogen oxidative metabolism", "setting": "[10]", "result": "inhibited"},
      {"measurement": "Inhibition of P450 1A2 activity", "setting": "P450 1A2", "result": "moderately inhibited"},
      {"measurement": "Inhibition of P450 3A4 activity", "setting": "P450 3A4 [11]", "result": "moderately inhibited"}
    ]},
    {"smiles": "O=c1cc(-c2ccc(Br)cc2)oc2ccccc12", "note": "[4’bromoflavone]", "values": [
      {"measurement": "NQO1 induction in liver tissues", "setting": "NQO1 [12]", "result": "significant NQO1 induction"}
    ]},
    {"smiles": "O=C1C[C@@H](c2ccc(O)cc2)Oc2cc(O)ccc21", "note": "[LigF, liquiritigenin]", "values": [
      {"measurement": "Increase of CYP1A1 expression", "setting": "CYP1A1 [5]", "result": "did not affect"},
      {"measurement": "Induction of CYP1B1 expression", "setting": "CYP1B1 [6]", "result": 2, "unit": "fold"},
      {"measurement": "Presence in liver and mammary tissues (qualitative)", "setting": "[7]", "result": "available"},
      {"measurement": "Effect on NQO1 activity in vitro", "setting": "NQO1 [13]", "result": "no effect"},
      {"measurement": "Effect on estrogen oxidative metabolism", "setting": "[10]", "result": "no effect"}
    ]},
    {"smiles": "CC1(C)C=Cc2c(ccc3c2OC[C@@H](c2ccc(O)cc2O)C3)O1", "note": "[glabridin]", "values": [
      {"measurement": "Presence in liver and mammary tissues (qualitative)", "setting": "[7]", "result": "not detected"},
      {"measurement": "Inhibition of P450 1A2 activity", "setting": "P450 1A2", "result": "weakly"},
      {"measurement": "Inhibition of P450 3A4 activity", "setting": "P450 3A4 [11]", "result": "weakly"}
    ]},
    {"smiles": "O=C(/C=C/c1ccc(O)cc1)c1ccc(O)cc1O", "note": "[LigC, isoliquiritigenin]", "values": [
      {"measurement": "Increase of CYP1A1 expression", "setting": "CYP1A1 [5]", "result": 4, "unit": "fold"},
      {"measurement": "Induction of CYP1B1 expression", "setting": "CYP1B1 [6]", "result": 2.5, "unit": "fold"},
      {"measurement": "Presence in liver and mammary tissues (qualitative)", "setting": "[7]", "result": "available"},
      {"measurement": "Increase of CYP1A1 levels in mammary tissues", "setting": "CYP1A1 [14]", "result": 6.84, "unit": "fold"},
      {"measurement": "Induction of NQO1 activity in in vivo models", "setting": "NQO1 [15]", "result": "didn’t induce"},
      {"measurement": "Effect on estrogen oxidative metabolism", "setting": "[10]", "result": "increase"},
      {"measurement": "Inhibition of P450 1A2 activity", "setting": "P450 1A2", "result": "weakly"},
      {"measurement": "Inhibition of P450 3A4 activity", "setting": "P450 3A4 [11]", "result": "weakly"}
    ]},
    {"smiles": "COc1cc(O)c(CC=C(C)C)c(O)c1C(=O)/C=C/c1ccc(O)cc1", "note": "[xanthohumol]", "values": [
      {"measurement": "NQO1 induction in the mammary gland", "setting": "NQO1 [16]", "result": "no NQO1 induction"},
      {"measurement": "NQO1 induction in liver tissues", "setting": "NQO1 [12]", "result": "significant NQO1 induction"}
    ]},
    {"smiles": "C[C@]12CC[C@@H]3c4ccc(OC(=O)c5ccccc5)cc4CC[C@H]3[C@@H]1CC[C@@H]2O", "note": "[EB, estradiol benzoate, reference compound]", "values": [
      {"measurement": "Effect of EB alone on NQO1 activity in liver tissue", "setting": "[17]", "result": "did not affect the NQO1 activity significantly"},
      {"measurement": "Effect of EB on NQO1 activity in the mammary gland", "setting": "[1]; EB 1 mg/kg/day, vs vehicle", "result": "slightly reduced"},
      {"measurement": "CYP1A1 expression in mammary tissue, fold lower than the vehicle control group", "setting": "CYP1A1 [3]; EB 1 mg/kg/day", "result": 3, "unit": "fold"},
      {"measurement": "CYP1B1 expression in mammary tissue, fold lower than the vehicle control group", "setting": "CYP1B1 [4]; EB 1 mg/kg/day", "result": 5, "unit": "fold"}
    ]}
  ]
}
